Measured values reported in ChEMBL document CHEMBL1137555, “Aminocyclohexylsulfonamides: discovery of metabolically stable alpha(1a/1d)-selective adrenergic receptor antagonists for the treatment of benign prostatic hyperplasia/lower urinary tract symptoms (BPH/LUTS)” (Bioorg Med Chem Lett, 2007).

Legend:
[1] = Metabolic stability in human liver microsomes; type: ADME, Microsome
Method in brief: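 Human liver microsomal metabolism assay; read-out was half-life (T1/2, min).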

[2] = molecular target: T1, Alpha-1B adrenergic receptor (Homo sapiens, UniProt P35368); experiment: Binding affinity to human cloned adrenergic alpha-1b receptor
T1 sequence (P35368 whole entry): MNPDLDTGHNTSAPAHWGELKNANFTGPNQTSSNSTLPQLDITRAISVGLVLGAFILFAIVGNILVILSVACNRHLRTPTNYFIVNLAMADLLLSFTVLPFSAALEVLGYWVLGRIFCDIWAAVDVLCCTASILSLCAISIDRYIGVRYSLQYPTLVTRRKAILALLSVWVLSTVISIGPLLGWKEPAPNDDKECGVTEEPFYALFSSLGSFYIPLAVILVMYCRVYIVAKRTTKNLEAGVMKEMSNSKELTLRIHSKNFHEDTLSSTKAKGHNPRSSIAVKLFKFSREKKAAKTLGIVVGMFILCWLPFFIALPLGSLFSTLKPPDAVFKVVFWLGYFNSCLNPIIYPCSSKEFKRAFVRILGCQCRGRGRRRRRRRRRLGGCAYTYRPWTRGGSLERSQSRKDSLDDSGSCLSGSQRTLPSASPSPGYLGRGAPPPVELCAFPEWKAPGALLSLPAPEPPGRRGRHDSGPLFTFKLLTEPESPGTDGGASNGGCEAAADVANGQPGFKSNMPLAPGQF

[3] = molecular target: T2, Alpha-1D adrenergic receptor (Homo sapiens, UniProt P25100); experiment: Binding affinity to human cloned adrenergic alpha-1d receptor
T2 sequence (P25100 whole entry): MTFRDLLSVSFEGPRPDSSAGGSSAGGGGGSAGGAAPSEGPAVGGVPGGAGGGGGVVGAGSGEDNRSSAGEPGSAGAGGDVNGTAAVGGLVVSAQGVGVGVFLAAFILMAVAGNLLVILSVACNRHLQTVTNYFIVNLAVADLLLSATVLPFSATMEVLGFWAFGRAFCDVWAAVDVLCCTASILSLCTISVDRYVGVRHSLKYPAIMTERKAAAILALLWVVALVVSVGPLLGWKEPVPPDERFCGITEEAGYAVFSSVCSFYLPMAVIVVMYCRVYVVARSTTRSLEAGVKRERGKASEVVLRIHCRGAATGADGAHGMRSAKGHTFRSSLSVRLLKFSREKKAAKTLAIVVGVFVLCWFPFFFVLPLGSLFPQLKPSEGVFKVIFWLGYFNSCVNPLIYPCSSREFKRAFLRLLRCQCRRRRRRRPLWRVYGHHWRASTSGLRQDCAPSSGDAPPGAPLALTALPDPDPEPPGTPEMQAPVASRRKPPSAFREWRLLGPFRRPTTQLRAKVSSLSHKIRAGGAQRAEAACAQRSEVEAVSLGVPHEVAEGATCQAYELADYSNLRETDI

D(2) dopamine receptor = D(2) dopamine receptor (Homo sapiens, UniProt P14416); experiment: Binding affinity to human cloned dopamine D2 receptor
Chain of D(2) dopamine receptor (P14416 whole entry): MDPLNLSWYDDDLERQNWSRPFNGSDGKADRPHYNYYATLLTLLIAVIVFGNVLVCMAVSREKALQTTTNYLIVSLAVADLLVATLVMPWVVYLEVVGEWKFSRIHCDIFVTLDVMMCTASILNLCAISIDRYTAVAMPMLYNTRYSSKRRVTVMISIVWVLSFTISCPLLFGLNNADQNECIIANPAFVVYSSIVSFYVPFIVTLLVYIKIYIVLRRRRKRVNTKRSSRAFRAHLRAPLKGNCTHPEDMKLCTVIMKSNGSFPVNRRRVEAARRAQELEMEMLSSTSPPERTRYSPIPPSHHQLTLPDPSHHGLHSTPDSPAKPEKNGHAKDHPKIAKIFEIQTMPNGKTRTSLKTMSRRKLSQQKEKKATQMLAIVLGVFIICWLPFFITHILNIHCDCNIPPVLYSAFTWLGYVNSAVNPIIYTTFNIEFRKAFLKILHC

[4] = molecular target: T3, Alpha-1A adrenergic receptor (Homo sapiens, UniProt P35348); experiment: Binding affinity to human cloned adrenergic Alpha-1A receptor
T3 sequence (P35348 whole entry): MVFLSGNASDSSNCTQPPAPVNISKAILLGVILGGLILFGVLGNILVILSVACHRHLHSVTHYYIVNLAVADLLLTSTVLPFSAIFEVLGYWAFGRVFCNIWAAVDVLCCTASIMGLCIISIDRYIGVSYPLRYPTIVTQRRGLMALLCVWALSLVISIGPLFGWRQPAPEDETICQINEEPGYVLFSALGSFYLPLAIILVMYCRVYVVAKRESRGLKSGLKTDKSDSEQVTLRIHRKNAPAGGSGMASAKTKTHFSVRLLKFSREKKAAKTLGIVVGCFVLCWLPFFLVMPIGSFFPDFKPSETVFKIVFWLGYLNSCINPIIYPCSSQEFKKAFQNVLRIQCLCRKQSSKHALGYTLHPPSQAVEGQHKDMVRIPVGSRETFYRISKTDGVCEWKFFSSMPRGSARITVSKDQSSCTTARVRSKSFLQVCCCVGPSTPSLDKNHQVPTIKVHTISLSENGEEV

half-life [1] [min] | Ki (D(2) dopamine receptor) [nM] | SMILES | Ki [2] [nM] | Ki [3] [nM] | Ki [4] [nM]
56 |  | COc1ccc(S(=O)(=O)N[C@H]2CC[C@@H](N3CCC(c4ccccc4OCC(F)(F)F)CC3)CC2)cc1OC |  |  | 
 | 114 | COc1ccc(S(=O)(=O)N[C@H]2CC[C@H](N3CCN(c4ccccc4OCC(F)(F)F)CC3)CC2)cc1OC | 39 |  | 
 | 2.7 | CCN([C@H]1CC[C@H](N2CCN(c3ccccc3OC(C)C)CC2)CC1)S(=O)(=O)c1ccc(OC)c(OC)c1 |  |  | 
 | 113 | CCN([C@H]1CC[C@@H](N2CCN(c3ccccc3OC(C)C)CC2)CC1)S(=O)(=O)c1ccc(OC)c(OC)c1 |  |  | 
20 | 330 | COc1ccc(S(=O)(=O)N[C@H]2CC[C@@H](N3CCC(c4ccccc4OCCF)CC3)CC2)cc1OC |  |  | 
35 | 192 | COc1ccc(S(=O)(=O)N[C@H]2CC[C@@H](N3CCN(c4ccccc4OCC(F)(F)F)CC3)CC2)cc1OC | 86 | 0.35 | 

Further lines, the compound ahead of its results:

SMILES | half-life [1] [min] | Ki (D(2) dopamine receptor) [nM] | Ki [2] [nM] | Ki [3] [nM] | Ki [4] [nM]
COc1ccc(S(=O)(=O)N[C@H]2CC[C@@H](N3CCN(c4ccccc4OC(C)C)CC3)CC2)cc1OC | 4.9 | 136 | 106 | 0.68 | 
COc1ccc(C)cc1S(=O)(=O)N[C@H]1CC[C@@H](N2CCN(c3ccccc3OC(C)C)CC2)CC1 | < 2 |  |  |  | 
COc1ccc(S(=O)(=O)N[C@H]2CC[C@@H](N3CCC(c4ccccc4OC(C)C)CC3)CC2)cc1OC | 12 | 165 | 151 | 1.7 | 1.8
COc1ccc(S(=O)(=O)N[C@H]2CC[C@@H](N3CCC(c4ccccc4OC4CC4)CC3)CC2)cc1OC | 18 |  |  |  | 
COc1ccc(F)cc1S(=O)(=O)N[C@H]1CC[C@@H](N2CCN(c3ccccc3OC(C)C)CC2)CC1 | < 2 |  |  |  | 
COc1ccc(S(=O)(=O)N[C@H]2CC[C@@H](N3CCC(c4ccccc4OCC(F)F)CC3)CC2)cc1OC | 21 | 228 | 278 | 8.6 | 
COc1ccc(Cl)cc1S(=O)(=O)N[C@H]1CC[C@@H](N2CCN(c3ccccc3OC(C)C)CC2)CC1 | < 2 |  |  |  | 
CC(C)Oc1ccccc1N1CCN([C@H]2CC[C@@H](NS(=O)(=O)c3ccc(S(C)(=O)=O)cc3)CC2)CC1 | 2.5 |  |  |  | 
CC(C)Oc1ccccc1N1CCN([C@H]2CC[C@@H](NS(=O)(=O)c3ccc(Cl)cc3Cl)CC2)CC1 | 3.5 |  |  |  | 
